Assay results published in ChEMBL document CHEMBL4007505 (J Med Chem, 2017).
Active and inactive are the calls of the source. The calls are words filed in the database; no cut-off is given here.

How the values were obtained:
[1] = target: T1, Sodium-dependent dopamine transporter (Homo sapiens, UniProt Q01959); assay: Enhancing of [125I]RTI-55 binding to recombinant human DAT expressed in HEK293 cell membranes preincubated for 10 mins followed by radioligand addition measured after 90 mins by micro beta scintillation counting analysis; parameters: concentration or dose not given beside the values
Method in brief: (§1)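 Membranes of HEK-293 cells stably expressing hDAT, hNET or hSERT. […] Compound preincubated 10 min at room temperature, then [125I]23 (40-80 pM final) or [3H]26 (1-3 nM for DAT and NET, 10-13 nM for SERT) added. Incubated 90 min at room temperature in the dark, then filtered. EC50 or Ki; mean ± SEM.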

[2] = target: T2, Sodium-dependent noradrenaline transporter (Homo sapiens, UniProt P23975); assay: Enhancing of [125I]RTI-55 binding to recombinant human NET expressed in HEK293 cell membranes preincubated for 10 mins followed by radioligand addition measured after 90 mins by micro beta scintillation counting analysis; parameters: concentration or dose not given beside the values
[3] = target: T1, Sodium-dependent dopamine transporter; assay: Inhibition of recombinant human DAT expressed in HEK293 cell […] as reduction in [3H]-DA uptake incubated for 22 mins by micro beta scintillation counting analysis
[4] = target: Beta-3 adrenergic receptor (Homo sapiens, UniProt P13945); assay: Displacement of [3H]CGP12177 from human adrenergic beta3 receptor
[5] = target: T1, Sodium-dependent dopamine transporter; assay: Enhancing of [3H]WIN35,428 binding to recombinant human DAT expressed in HEK293 cell membranes pre-incubated for 10 mins before radioligand addition and measured 90 mins after radioligand addition by micro beta scintillation counting analysis relative to control
[6] = target: T1, Sodium-dependent dopamine transporter; assay: Enhancing of [3H]mazindol binding to recombinant human DAT expressed in HEK293 cell membranes preincubated for 10 mins followed by radioligand addition measured after 90 mins by micro beta scintillation counting analysis; settings: hek293; method in brief: as §1
[7] = target: T2, Sodium-dependent noradrenaline transporter; assay: Enhancing of [3H]mazindol binding to recombinant human NET expressed in HEK293 cell membranes preincubated for 10 mins followed by radioligand addition measured after 90 mins by micro beta scintillation counting analysis
[8] = target: T2, Sodium-dependent noradrenaline transporter; assay: Inhibition of recombinant human NET expressed in HEK293 […] assessed as reduction in [3H]-norepinephrine uptake incubated for 22 mins by micro beta scintillation counting analysis
[9] = target: T3, Sodium-dependent serotonin transporter (Homo sapiens, UniProt P31645); assay: Enhancing of [125I]RTI-55 binding to recombinant human SERT expressed in HEK293 cell membranes preincubated for 10 mins followed by radioligand addition measured after 90 mins by micro beta scintillation counting analysis; settings: hek293
[10] = target: T2, Sodium-dependent noradrenaline transporter; assay: Inhibition of [125I]RTI-55 binding to recombinant human NET expressed in HEK293 cell membranes preincubated for 10 mins followed by radioligand addition measured after 90 mins by micro beta scintillation counting analysis
[11] = target: T2, Sodium-dependent noradrenaline transporter; assay: Inhibition of [3H]mazindol binding to recombinant human NET expressed in HEK293 cell membranes preincubated for 10 mins followed by radioligand addition measured after 90 mins by micro beta scintillation counting analysis
[12] = target: T1, Sodium-dependent dopamine transporter; assay: Enhancing of [3H]WIN35,428 binding to recombinant human DAT expressed in HEK293 cell membranes at 10 uM pre-incubated for 10 mins before radioligand addition and measured 90 mins after radioligand addition by micro beta scintillation counting analysis relative to control
[13] = target: T1, Sodium-dependent dopamine transporter; assay: Inhibition of [3H]WIN35,428 binding to recombinant human DAT expressed in HEK293 cell membranes at 10 uM pre-incubated for 10 mins before radioligand addition and measured 90 mins after radioligand addition by micro beta scintillation counting analysis relative to control
[14] = target: T4, Adenosine receptor A3 (Homo sapiens, UniProt P0DMS8); assay: Displacement of [125I]N6-(4-amino-3-iodobenzyl)adenosine-5'-N-methyluronamide from human A3AR expressed in HEK293T cells pre-incubated for 10 mins before radioligand addition and measured 90 mins after radioligand addition by micro beta scintillation counting analysis relative to control; assay type: cell-based, HEK-293T
T4 sequence (P0DMS8 whole entry): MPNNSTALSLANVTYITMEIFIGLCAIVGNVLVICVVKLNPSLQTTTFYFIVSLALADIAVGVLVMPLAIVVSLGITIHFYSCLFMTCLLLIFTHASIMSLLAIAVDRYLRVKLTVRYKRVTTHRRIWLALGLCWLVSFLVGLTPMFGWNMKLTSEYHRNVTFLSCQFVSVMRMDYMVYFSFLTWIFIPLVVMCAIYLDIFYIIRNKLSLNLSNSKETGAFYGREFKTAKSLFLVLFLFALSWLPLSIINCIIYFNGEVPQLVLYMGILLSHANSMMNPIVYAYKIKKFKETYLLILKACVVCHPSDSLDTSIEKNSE

[15] = target: T5, Adenosine receptor A3 (Mus musculus) (UniProt Q61618); assay: Displacement of [125I]N6-(4-amino-3-iodobenzyl)adenosine-5'-N-methyluronamide from mouse A3AR expressed in HEK293T cells at 10 uM pre-incubated for 10 mins before radioligand addition and measured 90 mins after radioligand addition by micro beta scintillation counting analysis relative to control; assay type: cell-based
T5 sequence (whole entry): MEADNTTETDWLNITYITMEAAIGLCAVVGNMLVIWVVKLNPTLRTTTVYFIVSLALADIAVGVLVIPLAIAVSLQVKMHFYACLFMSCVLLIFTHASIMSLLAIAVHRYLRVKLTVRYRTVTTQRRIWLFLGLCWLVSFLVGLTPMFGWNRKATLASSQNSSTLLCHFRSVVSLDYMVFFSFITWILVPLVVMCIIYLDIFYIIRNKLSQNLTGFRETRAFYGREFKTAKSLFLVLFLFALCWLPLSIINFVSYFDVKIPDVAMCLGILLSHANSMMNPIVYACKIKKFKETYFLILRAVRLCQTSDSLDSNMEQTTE

[16] = target: T6, 5-hydroxytryptamine receptor 2C (Homo sapiens, UniProt P28335); assay: Displacement of [3H]Mesulergine from human 5-HT2C receptor
T6 sequence (P28335 whole entry): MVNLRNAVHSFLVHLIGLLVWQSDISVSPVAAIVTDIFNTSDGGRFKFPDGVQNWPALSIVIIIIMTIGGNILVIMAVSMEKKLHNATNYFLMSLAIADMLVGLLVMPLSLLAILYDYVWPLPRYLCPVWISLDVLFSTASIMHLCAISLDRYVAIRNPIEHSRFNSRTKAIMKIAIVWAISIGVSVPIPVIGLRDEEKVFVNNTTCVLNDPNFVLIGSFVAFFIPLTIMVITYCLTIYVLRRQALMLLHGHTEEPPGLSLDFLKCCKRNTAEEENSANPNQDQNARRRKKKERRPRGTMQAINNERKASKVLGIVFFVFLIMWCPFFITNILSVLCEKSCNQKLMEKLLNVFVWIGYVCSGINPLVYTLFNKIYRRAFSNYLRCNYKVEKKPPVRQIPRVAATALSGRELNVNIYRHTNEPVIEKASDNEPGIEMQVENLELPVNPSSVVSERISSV

[17] = target: Muscarinic acetylcholine receptor M5 (Homo sapiens, UniProt P08912); assay: Displacement of [3H]QNB from human muscarinic M5 receptor
[18] = target: Sigma non-opioid intracellular receptor 1 (Rattus norvegicus, UniProt Q9R0C9); assay: Displacement of [3H]Pentazocine from rat sigma 1 receptor
[19] = target: Sigma intracellular receptor 2 (Rattus norvegicus, UniProt Q5U3Y7); assay: Displacement of [3H]DTG from rat sigma 2 receptor
[20] = target: Adenosine receptor A3 (Homo sapiens) (UniProt P0DMS8); assay: Agonist activity at human A3AR assessed as inhibition of cAMP formation at 10 uM relative to adenosine-5'-Nethyluronamide
[21] = target: T3, Sodium-dependent serotonin transporter; assay: Inhibition of [125I]RTI-55 binding to recombinant human SERT expressed in HEK293 cell membranes preincubated for 10 mins followed by radioligand addition measured after 90 mins by micro beta scintillation counting analysis
[22] = target: T1, Sodium-dependent dopamine transporter; assay: Inhibition of [3H]mazindol binding to recombinant human DAT expressed in HEK293 cell membranes preincubated for 10 mins followed by radioligand addition measured after 90 mins by micro beta scintillation counting analysis

T1 sequence (Q01959 whole entry): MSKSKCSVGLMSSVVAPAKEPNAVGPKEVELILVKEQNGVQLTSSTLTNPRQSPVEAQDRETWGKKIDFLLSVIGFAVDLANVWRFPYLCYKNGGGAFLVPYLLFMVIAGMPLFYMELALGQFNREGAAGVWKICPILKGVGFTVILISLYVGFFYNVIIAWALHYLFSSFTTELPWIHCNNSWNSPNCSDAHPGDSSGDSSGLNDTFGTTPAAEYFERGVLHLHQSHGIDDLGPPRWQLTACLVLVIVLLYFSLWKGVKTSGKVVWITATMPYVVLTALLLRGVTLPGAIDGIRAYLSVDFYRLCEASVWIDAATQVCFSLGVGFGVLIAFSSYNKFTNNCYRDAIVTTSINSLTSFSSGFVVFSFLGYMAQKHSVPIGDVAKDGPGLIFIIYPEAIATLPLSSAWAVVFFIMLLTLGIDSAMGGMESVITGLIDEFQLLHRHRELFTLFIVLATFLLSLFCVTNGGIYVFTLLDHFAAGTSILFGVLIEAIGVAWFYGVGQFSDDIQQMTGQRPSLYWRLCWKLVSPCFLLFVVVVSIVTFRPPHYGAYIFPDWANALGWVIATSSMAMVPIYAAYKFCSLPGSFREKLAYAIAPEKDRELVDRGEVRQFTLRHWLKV
T2 sequence (P23975 whole entry): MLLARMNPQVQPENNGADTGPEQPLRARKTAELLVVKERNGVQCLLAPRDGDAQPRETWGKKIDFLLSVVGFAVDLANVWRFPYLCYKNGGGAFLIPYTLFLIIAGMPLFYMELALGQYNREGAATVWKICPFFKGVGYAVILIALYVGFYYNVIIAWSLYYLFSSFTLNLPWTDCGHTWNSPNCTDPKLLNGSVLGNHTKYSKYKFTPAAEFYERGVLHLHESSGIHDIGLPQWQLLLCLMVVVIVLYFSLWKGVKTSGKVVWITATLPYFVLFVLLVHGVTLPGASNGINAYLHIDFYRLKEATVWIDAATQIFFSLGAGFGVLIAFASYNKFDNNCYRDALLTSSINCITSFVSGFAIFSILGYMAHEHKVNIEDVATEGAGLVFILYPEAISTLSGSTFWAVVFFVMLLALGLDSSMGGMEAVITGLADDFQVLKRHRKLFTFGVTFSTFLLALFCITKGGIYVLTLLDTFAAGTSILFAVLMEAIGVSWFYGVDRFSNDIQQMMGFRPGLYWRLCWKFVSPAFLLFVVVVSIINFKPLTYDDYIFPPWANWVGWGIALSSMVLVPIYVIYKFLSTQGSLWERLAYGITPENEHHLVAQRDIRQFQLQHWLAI
T3 sequence (P31645 whole entry): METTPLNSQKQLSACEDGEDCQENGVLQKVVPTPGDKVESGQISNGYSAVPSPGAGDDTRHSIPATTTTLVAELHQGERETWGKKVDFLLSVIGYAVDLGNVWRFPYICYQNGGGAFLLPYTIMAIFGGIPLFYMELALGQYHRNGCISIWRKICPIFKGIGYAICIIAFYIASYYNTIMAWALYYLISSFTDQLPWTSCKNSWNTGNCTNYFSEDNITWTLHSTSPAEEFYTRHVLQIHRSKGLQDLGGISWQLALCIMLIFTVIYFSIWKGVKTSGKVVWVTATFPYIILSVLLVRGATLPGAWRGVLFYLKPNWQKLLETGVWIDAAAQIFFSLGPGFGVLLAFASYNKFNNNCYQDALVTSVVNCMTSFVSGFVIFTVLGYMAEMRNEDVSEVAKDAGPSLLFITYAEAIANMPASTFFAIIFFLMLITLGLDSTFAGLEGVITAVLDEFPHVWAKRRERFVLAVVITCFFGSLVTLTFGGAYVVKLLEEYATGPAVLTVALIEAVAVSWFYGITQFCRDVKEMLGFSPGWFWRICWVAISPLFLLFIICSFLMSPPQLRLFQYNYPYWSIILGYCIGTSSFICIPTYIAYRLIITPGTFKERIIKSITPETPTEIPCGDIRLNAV
Chain of Muscarinic acetylcholine receptor M5 (P08912 whole entry): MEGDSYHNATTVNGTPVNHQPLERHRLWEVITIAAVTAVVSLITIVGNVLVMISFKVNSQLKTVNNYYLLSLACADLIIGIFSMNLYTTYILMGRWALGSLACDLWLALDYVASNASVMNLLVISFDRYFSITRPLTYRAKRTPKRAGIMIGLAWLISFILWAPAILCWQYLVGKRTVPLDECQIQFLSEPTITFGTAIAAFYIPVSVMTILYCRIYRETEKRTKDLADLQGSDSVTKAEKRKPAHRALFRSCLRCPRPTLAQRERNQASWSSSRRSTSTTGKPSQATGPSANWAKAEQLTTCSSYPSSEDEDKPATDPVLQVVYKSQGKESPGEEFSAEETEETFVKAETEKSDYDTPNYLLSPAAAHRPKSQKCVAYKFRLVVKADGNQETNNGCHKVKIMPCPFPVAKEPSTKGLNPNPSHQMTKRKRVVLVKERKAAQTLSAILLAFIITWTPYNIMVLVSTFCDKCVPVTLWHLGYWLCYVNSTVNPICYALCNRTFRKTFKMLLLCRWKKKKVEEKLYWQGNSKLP
Chain of Sigma non-opioid intracellular receptor 1 (Q9R0C9 whole entry): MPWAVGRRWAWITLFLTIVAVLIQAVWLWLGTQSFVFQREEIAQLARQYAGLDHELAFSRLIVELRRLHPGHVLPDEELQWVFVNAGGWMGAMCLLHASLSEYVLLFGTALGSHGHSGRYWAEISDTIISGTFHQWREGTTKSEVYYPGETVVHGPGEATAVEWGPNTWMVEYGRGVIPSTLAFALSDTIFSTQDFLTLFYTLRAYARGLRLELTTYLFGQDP
Chain of Sigma intracellular receptor 2 (Q5U3Y7 whole entry): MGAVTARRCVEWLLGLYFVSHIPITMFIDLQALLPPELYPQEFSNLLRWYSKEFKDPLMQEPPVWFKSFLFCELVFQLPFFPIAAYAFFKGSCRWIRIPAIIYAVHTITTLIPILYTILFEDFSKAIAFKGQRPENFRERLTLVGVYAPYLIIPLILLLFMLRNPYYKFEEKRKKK
Chain of Beta-3 adrenergic receptor (P13945 whole entry): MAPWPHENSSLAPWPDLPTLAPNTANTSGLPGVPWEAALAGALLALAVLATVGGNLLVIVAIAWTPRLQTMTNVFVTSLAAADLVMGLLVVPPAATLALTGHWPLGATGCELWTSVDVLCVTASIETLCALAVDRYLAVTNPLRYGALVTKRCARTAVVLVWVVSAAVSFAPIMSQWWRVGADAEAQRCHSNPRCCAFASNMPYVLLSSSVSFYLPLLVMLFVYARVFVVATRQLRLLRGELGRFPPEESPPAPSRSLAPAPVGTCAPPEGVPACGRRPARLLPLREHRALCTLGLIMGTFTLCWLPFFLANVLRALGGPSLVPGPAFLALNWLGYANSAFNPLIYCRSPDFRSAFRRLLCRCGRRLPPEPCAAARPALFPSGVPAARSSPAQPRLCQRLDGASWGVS

## CCCNc1nc(C#Cc2ccc(Cl)s2)nc2c1ncn2[C@H]1[C@H](O)[C@H](O)[C@]2(C(=O)NC)C[C@H]12
[1]
  Activity: 268%
[1]; read-out: EC50
  EC50: 1120 nM
[2]
  Activity: 159%
[2]; read-out: EC50
  EC50: 900 nM
[3]
  IC50: > 8.7 µM
[4]
  Ki: 1440 nM
[5]
  EC50: > 1000 nM

## OC1(c2ccc(Cl)cc2)c2ccccc2C2=NCCN21 (racemic) [MAZINDOL]
[1]; hek293
  EC50: Not Active
[6]
  EC50: Not Active
[2]; hek293
  EC50: Not Active
[7]
  EC50: Not Active
[8]
  IC50: 0.92 nM
[9]
  EC50: Not Active
[10]
  Ki: 11.3 nM
[11]
  Ki: 13.5 nM

## CCOC(=O)[C@@]12C[C@@H]1[C@@H](n1cnc3c(NC)nc(C#Cc4ccc(Cl)s4)cc31)[C@H](O)[C@@H]2O
[12]
  Activity: 354%
[13]
  inhibition: inactive
[14]
  Ki: 169 nM
[15]
  inhibition: 18%
[16]
  Ki: 395 nM
[17]
  Ki: 3.8 µM
[18]
  Ki: 1040 nM
[19]
  Ki: 1900 nM
[20]
  Efficacy: 3.6%

## CNc1nc(C#Cc2ccc(Cl)s2)nc2c1ncn2[C@H]1[C@H](O)[C@H](O)[C@]2(C(=O)OCc3ccccc3)C[C@H]12
[12]
  Activity: inactive
[14]
  Ki: 7.31 nM
[15]
  inhibition: 48%
[21]
  Ki: 5.6 µM

## COC(=O)[C@H]1[C@@H](c2ccc([125I])cc2)CC2CC[C@H]1N2C
[6]
  EC50: Not Active
[7]
  EC50: Not Active
[22]
  Ki: 11 nM
